Source: PubChem (several laboratories)
This is a sample that favours compounds with a hit; in the whole collection about 2.2% have one here.
DDE Tn6 FP inh: disrupts Tn6 cyclic peptide binding to fibrin D-Dimer-E complex | 370,000 tested, 0.21% active | inhibition, % at 8.3 µM | AID 720509 | Fibrin DD(E) TRITC-Tn6 fluorescence polarization displacement | P02675;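 active = inhibition above a per-campaign cutoff: mean of compounds within control limits plus 3 SD, cut at about 15% in these data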;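 also: 0% = median of all compound wells on the plate and 100% = blocking peptide control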
MT1-MMP act inh: MT1-MMP (human) activation inhibition. HT1080 RFP-PRO-GFP cells, GFP/RFP ratio fluorescence, overnight; percent of plate control window, DMSO zero. GFP/RFP ratio change, % at 20 µM. 360,000 tested, 0.061% active. AID 651647;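 active = GFP/RFP ratio change of at least 30% with cell ATP level not reduced by more than half and red fluorescence within 50% of control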
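Assay system: HT1080 cells carrying an RFP-PRO-GFP reporter | Dosing: Single dose of 20 µM compound, 1% DMSO final | Incubation: Cells overnight before dosing, compound overnight, 37 °C, 5% CO2 | Evaluation: GFP/RFP fluorescence ratio | Control set: DMSO and RFP-L50D-GFP cell wells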
SKN-1 block: C. elegans SKN-1 inhibition; C. elegans VP596 Pgst-4::GFP/RFP ratio, acrylamide-induced, 24 h; inhibition, % at 21.8 µM; 360,000 tested, 0.49% active; AID 624304;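 active = interference check ratio from 0.5 to 1.5 plus GFP to RFP signal ratio inhibition reaching or exceeding a fixed threshold, cut at about 30% in these data, passing the limit was not always enough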
Neddylation inh: inhibitors of human cullin neddylation; TR-FRET cullin neddylation, biochemical; 360,000 tested, 0.58% active; calls only at 25 µM; in the data active = inhibition above about 36%
Tn7 DDE FP: disrupts Tn7 cyclic peptide binding to fibrin D-Dimer-E complex | P02675 | FP displacement of FITC-Tn7 peptide from fibrin DD(E); 0% = median of compound wells per plate | inhibition, % at 8.3 µM | 370,000 tested, 0.13% active | AID 720508;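 active = inhibition above the mean of compounds falling within the control limits plus 3 SD of them, cut at about 14% in these data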;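 also: 0% = plate median of compound wells and 100% = 10 µM Aha-Tn7 peptide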
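Measure: % inhibition scaled between sample-field median and high-control FP; Test system: human fibrin DD(E); Quantity: 2 µM final DD(E) protein; Doses: one dose, 8.3 µM nominal; Schedule: compound with protein 10 min, then 3 h after probe, room temperature; Detection: fluorescence polarization; Medium: Tris buffer with calcium and detergent, pH 7.8.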
KLK7 zymogen act: activates the human kallikrein-7 zymogen. P49862. purified proKLK7, EDANS-DABCYL substrate fluorescence; 100% is mature enzyme control, 0% vehicle. activation, % at 7 µM. AID 652039. 370,000 tested, 0.9% active;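 active = activation above the mean of all tested compounds plus 3 SD, computed per campaign excluding outliers beyond control limits, cut at about 13% in these data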
Target sequence (P49862 whole entry, looked up): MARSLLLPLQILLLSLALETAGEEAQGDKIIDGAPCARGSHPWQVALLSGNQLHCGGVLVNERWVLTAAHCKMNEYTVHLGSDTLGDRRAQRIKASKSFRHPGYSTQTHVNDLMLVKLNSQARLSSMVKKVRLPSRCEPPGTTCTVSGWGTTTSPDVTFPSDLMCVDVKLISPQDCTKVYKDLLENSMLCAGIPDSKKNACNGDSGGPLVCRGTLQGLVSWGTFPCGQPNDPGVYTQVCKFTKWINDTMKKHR
proKLK7 act conf: confirmation of human kallikrein-7 zymogen activators; shares compounds with KLK7 zymogen act; purified proKLK7, EDANS-DABCYL substrate fluorescence; scaled: vehicle 0, mature enzyme 100; activation, % at 7 µM; 3,200 tested, 68% active; AID 686949;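 active = activation, as change over the incubation, above the mean of all tested compounds plus 3 SD, cut at about 13% in these data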
EDANS interfere: counter-screen for kallikrein-7 activators: EDANS-DABCYL optical interference; 3,200 tested, 80% active; shares compounds with KLK7 zymogen act; activation, % at 7 µM; EDANS-DABCYL substrate fluorescence interference, no enzyme, 4 h; solvent 0%, active enzyme control 100%;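 active = activation above the all-compound mean plus 3 SD, ignoring values outside control-based bounds, cut at about 4.8% in these data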;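 also: value is the 4 h activation minus the activation read at time zero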
EDANS interf: EDANS fluorescence interference in dose response, no enzyme; shares compounds with KLK7 zymogen act; EDANS-DABCYL peptide fluorescence interference; EC50, µM; 250 tested, 20% active; AID 720493;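 active = compounds that raise the fluorescence signal in this interference counterscreen, with EC50 at or below 10 µM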;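 also: intact quenched peptide substrate alone read at 355 nm excitation and 520 nm emission; signal is fluorescence gain from T0 to T4 after four hours at room temperature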
An asterisk follows results filed as active; i = inactive; · = no result given.

SMILES	DDE Tn6 FP inh	MT1-MMP act inh	SKN-1 block	Neddylation inh	Tn7 DDE FP	KLK7 zymogen act	proKLK7 act conf	EDANS interfere	others
CCOC(=O)CC(=O)CSc1nc(-c2cccnc2)cc(C)c1C#N	-0.9	-1.2	17.2	i	-4.8	33.9*	115.5*	122.7*
CCN(CC)CCNC(=O)c1cc2cc3ccc(OC)cc3nc2o1	-4.9	1.2	10.6	·	-1.0	23.9*	76.3*	84.2*
CC[C@H](C)[C@H](NC(=O)CNC(=O)COc1cc2c(c3oc(=O)cc(C)c13)CCC(C)(C)O2)C(=O)O	2.4	3.3	-11.8	·	3.1	50.2*	-0.7	-17.7
Nc1ccccc1-c1nc2ccccc2[nH]1	-11.5	3.5	21.2	·	0.3	68.9*	-2.4	0.5
CC1CN(C(=O)COC(=O)c2cc3ccccc3cc2O)CC(C)O1 (stereo not drawn)	5.2	-1.2	18.6	i	2.5	14.5*	17.2*	16.9*
CC(=O)N1CCC(C(=O)N2c3ccccc3N=C(c3ccc(C(F)(F)F)cc3)C2C(=O)NC(C)(C)C)CC1 (stereo not drawn)	11.8	-1.7	-11.6	·	5.5	31.5*	-64.6	-66.4
COc1ccc2nccc(C(N)=O)c2c1	-2.0	1.5	6.8	·	4.2	12.8*	26.2*	26.4*
Cc1cc2ncn(C(=O)c3ccc4c(c3)OCO4)c2cc1C	2.3	-0.2	0.8	i	-0.2	-0.4	·	·
O=C(COC(=O)c1n[nH]c2ccccc12)NC(=O)NCc1ccco1	-10.7	0.8	20.6	i	6.7	0.0	·	·
O=C1CCCC(O)=C1N=Nc1ccc(C(=O)O)cc1	-6.6	61.0	17.9	i	-1.6	-0.1	·	·
CCc1cccc(CC)c1NC(=O)C(CC)Sc1nc2ccncc2[nH]1 (stereo not drawn)	-2.5	4.2	-10.7	i	-1.3	0.4	·	·
CCCn1c(-c2ccc[nH]c2=O)nc2cc(C)c(C)cc21	-1.2	4.2	4.7	·	-7.9	18.4*	38.1*	40.5*
Cc1cccn2c(=O)c3cc(C(=O)NCC4CCCO4)c(=N)n(C4CCCCC4)c3nc12 (stereo not drawn)	-10.6	-0.9	-5.2	·	-6.4	24.8*	-52.5	-59.5
Nc1cccc2[nH]c(=O)c3ccccc3c12	-7.0	-3.7	-1.0	·	-9.0	20.4*	21.1*	21.1*
CCN1CCN(c2cc(C)c3cc(NC(=S)N4CCCC4)ccc3n2)CC1	2.1	0.0	-4.4	i	9.2	1.2	·	·
Cc1occc1C(=O)Nc1cccc(C(=O)O)c1	6.0	4.9	0.0	i	1.9	-0.1	·	·
Cc1cnn(-c2nc(-c3cccs3)cc(C(F)(F)F)n2)c1	4.8	-2.2	20.5	i	0.1	-0.1	·	·
COc1cccc2[nH]c3c(=O)[nH]cnc3c12	-2.7	4.2	3.3	·	2.1	12.6*	9.8	14.1*
CC(C)(C)c1ccc(C(=O)N2CCN(Cc3ccccc3)CC2)cc1	-4.8	-0.8	-2.9	i	0.0	0.5	·	·
CCCCn1c(N)c(N(CCC(C)C)C(=O)COC(=O)c2ccccc2)c(=O)[nH]c1=O	-2.5	-3.0	-0.2	i	-7.2	-0.2	·	·
CC(=O)Oc1ccc2c(=O)c(-c3ccccc3)coc2c1	3.7	0.8	20.3	·	2.4	89.6*	274.1*	247.1*
Cc1ccc(NC(=O)C2CCCN(S(=O)(=O)c3ccc4c(c3)oc(=O)n4C)C2)nc1 (stereo not drawn)	-0.1	4.8	-24.4	i	-1.9	-0.4	·	·
